Experimental data from different studies.
Each line is one published result; the experiments were not run side by side.
MAP2K6: Dual specificity mitogen-activated protein kinase kinase 6 (MAP2K6, Homo sapiens, UniProt P52564)

Cc1ccc(C(=O)Nc2ccc(CN3CCN(C)CC3)c(C(F)(F)F)c2)cc1C#Cc1cnc2cccnn12  remaining activity (MAP2K6; enzyme activity, inhibitor; 23.5 nM): 100%
Cn1c2c(Cl)c(Cl)ccc2c2cn[nH]c(=O)c21  ΔTm (MAP2K6; thermal stability, DSF; 10 µM): 0.1 °C
Cc1ccc(Nc2nccc(N(C)c3ccc4c(C)n(C)nc4c3)n2)cc1S(N)(=O)=O  inhibition (MAP2K6; enzyme activity, inhibitor; 0.3 µM): -10%
CCC(=N\O)/C(C)=C/c1ccc(F)cc1  remaining binding (MAP2K6; cell-free assay, competition with immobilised ligand; 1 µM): 98%
O=C1NC(=O)c2cc(Nc3ccc(F)cc3)c(Nc3ccc(F)cc3)cc21  remaining signal (MAP2K6; cell-free assay; 0.5 µM): 110%
CN(C)CC#Cc1ccc(OCCCc2sc(N3CCc4cccc(C(=O)Nc5nc6ccccc6s5)c4C3)nc2C(=O)O)c(F)c1  remaining binding (MAP2K6; cell-free assay, competition with immobilised ligand; 1 µM): 100%
CC[C@H](CO)Nc1nc(NCc2ccccc2)c2ncn(C(C)C)c2n1  remaining signal (MAP2K6; cell-free assay; 0.5 µM): 98.2%
Cc1sc(C(=O)NC2COC2)cc1-n1cc(NC(=O)Nc2c(F)cccc2Cl)cn1  remaining activity (MAP2K6; enzyme activity, inhibitor; 10 µM): 86.4%
CCCOc1ccc(OC)c(F)c1C(=O)c1ccc(C(=O)N[C@@H]2CNC[C@H]2NC(=O)c2ccc3[nH]ncc3c2)cc1  remaining activity (MAP2K6; enzyme activity, inhibitor; 10 µM): 103%
CCN(CC)c1ccc(C2=NNC(=O)CC2C)cc1[N+](=O)[O-] (centres unmarked)  remaining activity (MAP2K6; enzyme activity, inhibitor; 10 µM): 97%
Cc1cnc(NC2CCOCC2)nc1-n1cnc(C(=O)NC(CN)c2cc(F)cc(Cl)c2)c1 (centres unmarked)  remaining activity (MAP2K6; enzyme activity, inhibitor, radiometric; 1 µM): 96%
Cn1c(=O)n(-c2ccc(C(C)(C)C#N)cc2)c2c3cc(-c4cnc5ccccc5c4)ccc3ncc21  remaining activity (MAP2K6; enzyme activity, inhibitor; 10 µM): 93%
Cn1c2c(c3ccc(Cl)c(Cl)c31)C(C#N)C1(CCCCC1)NC2=O (racemic)  ΔTm (MAP2K6; thermal stability, DSF; 10 µM): 0.2 °C
Cc1nc(Cc2cccc(C(F)(F)F)c2)sc1-c1ccc(C(N)=O)nc1  remaining binding (MAP2K6; cell-free assay, competition with immobilised ligand; 1 µM): 69%
COc1cc2ncnc(Nc3ccc(Oc4ccccc4)cc3C)c2cc1OC  inhibition (MAP2K6; enzyme activity, inhibitor; 1 µM): 3%
CN(C)C1CCN(CC#Cc2nn(C3CCCC3)c3nc(NCc4ccccc4)ncc23)C1 (centres unmarked)  inhibition (MAP2K6; enzyme activity, inhibitor, FRET; 10 µM): 8%
Cn1cc(Cl)c2c(Oc3c(F)cc(Nc4cc(Cl)nc(N)n4)cc3F)ccnc21  remaining binding (MAP2K6; cell-free assay, competition with immobilised ligand; 0.1 µM): 100%
O=C1Nc2ccc(Cl)cc2C1=Cc1cc(Cl)c(O)c(Cl)c1  remaining signal (MAP2K6; cell-free assay; 0.5 µM): 96.4%
C[C@@H]1CN(c2cc(-c3nn(C)c4ccc(OC5(C)CC5)cc34)ncn2)C[C@H](C)O1  remaining binding (MAP2K6; cell-free assay, competition with immobilised ligand; 1 µM): 89%
CC(C)(C)c1nc2c(s1)c1nc(N)ncc1c1ccc(NS(=O)(=O)c3c(F)cccc3F)c(F)c12  remaining activity (Dual specificity mitogen-activated protein kinase kinase 6 (MAP2K6, Homo sapiens, UniProt P52564, S207D/T211D); enzyme activity, inhibitor, radiometric; 1 µM): 70%
CC(C)(O)[C@H]1CC[C@H](Nc2ccc3ncc(-c4cccc(C(F)(F)F)c4)n3n2)CC1  remaining activity (MAP2K6; enzyme activity, inhibitor; 1 µM): 90.6%
CNCc1ccccc1-c1csc([C@@H](C)Nc2nc(C)nc3cc(OC)c(OC)cc23)c1  remaining binding (MAP2K6; cell-free assay, competition with immobilised ligand; 1 µM): 86%
Cn1c2c(c3ccc(Cl)c(Cl)c31)C(C#N)C(C)(C)NC2=O (centres unmarked)  ΔTm (MAP2K6; thermal stability, DSF; 10 µM): 0.2 °C
